Test results taken from ChEMBL document CHEMBL1177802, “Novel semicarbazones based 2,5-disubstituted-1,3,4-oxadiazoles: one more step towards establishing four binding site pharmacophoric model hypothesis for anticonvulsant activity” (Bioorg Med Chem Lett, 2010).
Activity calls are given as the source filed them.

Experiments:
Mus musculus [1] = experiment: Neurotoxicity in Swiss albino mouse at 300 mg/kg, ip after 0.5 hrs; format: toxicity, organism-based; parameters: dose 300 mg/kg, route intraperitoneal; settings: in vivo
Method in brief: (§1)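 Acute neurotoxicity by rotorod test in mice given 30, 100 and 300 mg/kg ip, assessed 0.5 and 4.0 h after dosing. Reported as the minimal dose producing the effect in half or more of the animals. Absence of activity is judged at the 300 mg/kg maximum.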

Rattus norvegicus [2] = experiment: Anticonvulsant activity against subcutaneous strychnine-induced seizures in Wistar rat at 300 mg/kg, ip after 4 hrs; format: functional, organism-based; parameters: dose 300 mg/kg
Method in brief: (§2)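 Rats; subcutaneous strychnine-induced seizure model with compounds given intraperitoneally at 30, 100 and 300 mg/kg. Activity is checked at 0.5 h and 4.0 h and recorded as the minimal dose active in at least half of the animals. Absence of activity is judged at the 300 mg/kg maximum.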

Rattus norvegicus [3] = experiment: Anticonvulsant activity against subcutaneous strychnine-induced seizures in ip dosed Wistar rat assessed as minimum effective dose after 0.5 hrs; format: functional; settings: read-out: MED
Method in brief: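 Rats given 30, 100 or 300 mg/kg ip and challenged with subcutaneous strychnine. Protection was read at 0.5 and 4.0 h after dosing. The value is the minimal dose that gave activity in half or more of the animals; no activity at 300 mg/kg was the highest-dose cut-off.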

Mus musculus [4] = experiment: Anticonvulsant activity against subcutaneous pentylenetetrazole-induced seizures in Swiss albino mouse at 300 mg/kg, ip after 4 hrs; format: functional, organism-based; parameters: dose 300 mg/kg
Method in brief: (§3)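 Mice; subcutaneous pentylenetetrazole seizure screen after ip dosing at 30, 100 and 300 mg/kg, read 0.5 and 4.0 h post-dose. Scored as the lowest dose protecting at least half of the animals. Absence of activity is judged at the 300 mg/kg maximum.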

Mus musculus [5] = experiment: Anticonvulsant activity against subcutaneous pentylenetetrazole-induced seizures in ip dosed Swiss albino mouse assessed as minimum effective dose after 0.5 hrs; format: functional; settings: read-out: MED; method in brief: as §3
Mus musculus [6] = experiment: Anticonvulsant activity against maximal electroshock-induced seizures in Swiss albino mouse at 300 mg/kg, ip after 4 hrs; format: functional, organism-based; parameters: dose 300 mg/kg
Method in brief: (§4)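 Mice; compounds given ip at 30, 100 and 300 mg/kg and tested in the maximal electroshock seizure model at 0.5 and 4.0 h after dosing. Read-out is the minimal dose giving protection in half or more of the animals. Absence of activity is judged at the 300 mg/kg maximum.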

Mus musculus [7] = experiment: Anticonvulsant activity against maximal electroshock-induced seizures in ip dosed Swiss albino mouse assessed as minimum effective dose after 0.5 hrs; format: functional; settings: read-out: MED; method in brief: as §4
Mus musculus [8] = experiment: Neurotoxicity in Swiss albino mouse at 300 mg/kg, ip after 4 hrs; format: toxicity, organism-based; parameters: dose 300 mg/kg, route intraperitoneal; settings: in vivo; method in brief: as §1
Mus musculus [9] = experiment: Neurotoxicity in ip dosed Swiss albino mouse assessed as minimum dose required to cause toxicity after 0.5 hrs; format: organism-based; settings: in vivo; method in brief: as §1
Rattus norvegicus [10] = experiment: Anticonvulsant activity against subcutaneous strychnine-induced seizures in ip dosed Wistar rat assessed as minimum effective dose after 4 hrs; format: functional; settings: read-out: MED; method in brief: as §2
Rattus norvegicus [11] = experiment: Anticonvulsant activity against subcutaneous strychnine-induced seizures in Wistar rat at 300 mg/kg, ip after 0.5 hrs; format: functional, organism-based; parameters: dose 300 mg/kg; method in brief: as §2
Mus musculus [12] = experiment: Anticonvulsant activity against subcutaneous pentylenetetrazole-induced seizures in Swiss albino mouse at 300 mg/kg, ip after 0.5 hrs; format: functional, organism-based; parameters: dose 300 mg/kg; method in brief: as §3
Mus musculus [13] = experiment: Anticonvulsant activity against maximal electroshock-induced seizures in Swiss albino mouse at 300 mg/kg, ip after 0.5 hrs; format: functional, organism-based; parameters: dose 300 mg/kg; method in brief: as §4
Mus musculus [14] = experiment: Neurotoxicity in ip dosed Swiss albino mouse assessed as minimum dose required to cause toxicity after 4 hrs; format: organism-based; settings: in vivo; method in brief: as §1
Mus musculus [15] = experiment: Anticonvulsant activity against maximal electroshock-induced seizures in ip dosed Swiss albino mouse assessed as minimum effective dose after 4 hrs; format: functional; settings: read-out: MED; method in brief: as §4
Mus musculus [16] = experiment: Anticonvulsant activity against subcutaneous pentylenetetrazole-induced seizures in ip dosed Swiss albino mouse assessed as minimum effective dose after 4 hrs; format: functional; settings: read-out: MED; method in brief: as §3
Rattus norvegicus [17] = experiment: Anticonvulsant activity against maximal electroshock-induced seizures in Wistar rat at 30 mg/kg, po after 0.25 hrs; format: functional, organism-based; parameters: dose 30 mg/kg
Method in brief: (§5)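 Rats dosed orally at 30 mg/kg; maximal electroshock protection scored at 0.25, 0.5, 1, 2 and 4 h. Result is given as the number of protected rats out of four.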

Rattus norvegicus [18] = experiment: Anticonvulsant activity against maximal electroshock-induced seizures in Wistar rat at 30 mg/kg, po after 0.5 hrs; format: functional, organism-based; parameters: dose 30 mg/kg; method in brief: as §5
Rattus norvegicus [19] = experiment: Anticonvulsant activity against maximal electroshock-induced seizures in Wistar rat at 30 mg/kg, po after 1 hr; format: functional, organism-based; parameters: dose 30 mg/kg; method in brief: as §5
Rattus norvegicus [20] = experiment: Neurotoxicity in Wistar rat at 30 mg/kg, po after 0.25 hrs; format: toxicity, organism-based; parameters: dose 30 mg/kg, route oral; settings: in vivo
Method in brief: (§6)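 Oral dosing in rats at 30 mg/kg, neurotoxicity (rotorod) scored at 0.25, 0.5, 1, 2 and 4 h post-administration. Counts are out of four rats per time point.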

Rattus norvegicus [21] = experiment: Neurotoxicity in Wistar rat at 30 mg/kg, po after 0.5 hrs; format: toxicity, organism-based; parameters: dose 30 mg/kg, route oral; settings: in vivo; method in brief: as §6
Rattus norvegicus [22] = experiment: Neurotoxicity in Wistar rat at 30 mg/kg, po after 1 hr; format: toxicity, organism-based; parameters: dose 30 mg/kg, route oral; settings: in vivo; method in brief: as §6
Rattus norvegicus [23] = experiment: Neurotoxicity in Wistar rat at 30 mg/kg, po after 2 hrs; format: toxicity, organism-based; parameters: dose 30 mg/kg, route oral; settings: in vivo; method in brief: as §6
Rattus norvegicus [24] = experiment: Increase in GABA level in Wistar rat midbrain assessed per mg of tissue at 100 mg/kg, ip after 2 hrs; format: functional; settings: route intraperitoneal
Method in brief: (§7)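 Rats given 100 mg/kg ip and killed by decapitation 2 h later. Midbrain, medulla oblongata and cerebellum are placed separately in ice-cold 80% ethanol and processed for GABA, expressed per 100 mg tissue. Reference drug clobazam is given at 30 mg/kg ip. Values are mean ± SEM of six rats.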

Rattus norvegicus [25] = experiment: Increase in GABA level in Wistar rat medulla oblangata assessed per mg of tissue at 100 mg/kg, ip after 2 hrs; format: functional, Medulla oblongata; settings: route intraperitoneal; method in brief: as §7
Rattus norvegicus [26] = experiment: Increase in GABA level in Wistar rat cerebellum assessed per mg of tissue at 100 mg/kg, ip after 2 hrs; format: functional; settings: route intraperitoneal; method in brief: as §7

SMILES | Activity (Mus musculus [1]) | MED (Rattus norvegicus [2]) | MED (Mus musculus [4]) | MED (Mus musculus [6]) | minimal effective dose (Mus musculus [7]) [mg/kg] | Activity (Mus musculus [8]) | Activity (Mus musculus [9]) [mg/kg] | MED (Rattus norvegicus [11]) | MED (Mus musculus [12]) | MED (Mus musculus [13]) | Activity (Mus musculus [14]) [mg/kg] | minimal effective dose (Mus musculus [15]) [mg/kg] | minimal effective dose (Mus musculus [16]) [mg/kg] | further results
CCCC(CCC)C(=O)[O-].[Na+] [VALPROATE SODIUM] | Non-toxic | inactive | inactive | inactive | 300 | Non-toxic | – | – | – | – | – | – | – | minimal effective dose (Rattus norvegicus [3]): 300 mg/kg; minimal effective dose (Mus musculus [5]): 300 mg/kg
COc1cc(/C=N\NC(=O)Nc2nnc(COc3ccc4ccccc4c3)o2)ccc1O | – | – | inactive | inactive | – | Non-toxic | 300 | inactive | inactive | inactive | – | – | – | minimal effective dose (Rattus norvegicus [10]): 300 mg/kg
CN(C)c1ccc(/C=N\NC(=O)Nc2nnc(COc3ccc4ccccc4c3)o2)cc1 | Non-toxic | inactive | inactive | – | 100 | – | – | inactive | inactive | – | 300 | 300 | – | –
C/C(=N/NC(=O)Nc1nnc(COc2ccc3ccccc3c2)o1)c1ccc(Cl)cc1 | Non-toxic | inactive | – | inactive | – | Non-toxic | – | inactive | inactive | inactive | – | – | 300 | –
C/C(=N/NC(=O)Nc1nnc(COc2ccc3ccccc3c2)o1)c1ccc(C)cc1 | – | inactive | inactive | inactive | – | Non-toxic | 300 | inactive | – | inactive | – | – | – | minimal effective dose (Mus musculus [5]): 300 mg/kg
C/C(=N/NC(=O)Nc1nnc(COc2ccc3ccccc3c2)o1)c1ccc(O)cc1 | Non-toxic | inactive | inactive | – | 100 | – | – | inactive | inactive | – | 300 | 300 | – | –
O=C(NN=C(c1ccccc1)c1ccccc1)Nc1nnc(COc2ccc3ccccc3c2)o1 | – | inactive | inactive | – | – | Non-toxic | 300 | inactive | inactive | inactive | – | 300 | – | –
Cc1ccc(/C=N\NC(=O)Nc2nnc(COc3ccc4ccccc4c3)o2)cc1 | Non-toxic | inactive | inactive | – | – | Non-toxic | – | inactive | inactive | inactive | – | 300 | – | –
O=C(N/N=C\c1ccc([N+](=O)[O-])cc1)Nc1nnc(COc2ccc3ccccc3c2)o1 | Non-toxic | – | inactive | inactive | 300 | – | – | inactive | inactive | – | 300 | – | – | minimal effective dose (Rattus norvegicus [10]): 300 mg/kg
NC(=O)N1c2ccccc2C=Cc2ccccc21 [CARBAMAZEPINE] | – | inactive | – | – | 30 | – | 100 | inactive | – | – | 300 | 100 | 300 | minimal effective dose (Mus musculus [5]): 100 mg/kg
O=C(N/N=C\c1ccc(Cl)cc1)Nc1nnc(COc2ccc3ccccc3c2)o1 | – | inactive | inactive | inactive | – | Non-toxic | 300 | inactive | inactive | inactive | – | – | – | –
COc1ccc(/C(=N\NC(=O)Nc2nnc(COc3ccc4ccccc4c3)o2)c2ccccc2)cc1 | Non-toxic | inactive | inactive | – | – | – | – | inactive | inactive | inactive | 300 | 300 | – | –
O=C(N/N=C\c1cccc(O)c1)Nc1nnc(COc2ccc3ccccc3c2)o1 | Non-toxic | inactive | – | – | – | – | – | inactive | inactive | inactive | 300 | 300 | 300 | –
O=C(N/N=C(/c1ccccc1)c1ccc(O)cc1)Nc1nnc(COc2ccc3ccccc3c2)o1 | Non-toxic | – | – | – | 100 | Non-toxic | – | inactive | inactive | – | – | 300 | 300 | minimal effective dose (Rattus norvegicus [10]): 300 mg/kg; Activity (Rattus norvegicus [17]): inactive; Activity (Rattus norvegicus [18]): inactive; Activity (Rattus norvegicus [19]): inactive; Activity (Rattus norvegicus [20]): Non-toxic; Activity (Rattus norvegicus [21]): Non-toxic; Activity (Rattus norvegicus [22]): Non-toxic; Activity (Rattus norvegicus [23]): Non-toxic; Activity (Rattus norvegicus [24]): 62.25 µg; Activity (Rattus norvegicus [25]): 37.74 µg; Activity (Rattus norvegicus [26]): 31.41 µg
CCC1(C)CC(=O)NC1=O (configuration not stated) [ETHOSUXIMIDE] | Non-toxic | inactive | – | inactive | – | Non-toxic | – | – | – | inactive | – | – | 300 | minimal effective dose (Rattus norvegicus [3]): 300 mg/kg; minimal effective dose (Mus musculus [5]): 100 mg/kg
COc1ccc(/C=N\NC(=O)Nc2nnc(COc3ccc4ccccc4c3)o2)cc1 | Non-toxic | inactive | – | inactive | – | Non-toxic | – | inactive | inactive | inactive | – | – | 300 | –
O=C(N/N=C\c1ccccc1)Nc1nnc(COc2ccc3ccccc3c2)o1 | Non-toxic | inactive | inactive | – | – | – | – | inactive | inactive | inactive | 300 | 300 | – | –
C/C(=N/NC(=O)Nc1nnc(COc2ccc3ccccc3c2)o1)c1ccc(N)cc1 | Non-toxic | – | – | – | – | Non-toxic | – | inactive | inactive | inactive | – | 300 | 300 | minimal effective dose (Rattus norvegicus [10]): 300 mg/kg
O=C1NC(=O)C(c2ccccc2)(c2ccccc2)N1 [PHENYTOIN] | – | – | inactive | – | 30 | – | 100 | inactive | inactive | – | 100 | 30 | – | minimal effective dose (Rattus norvegicus [10]): 100 mg/kg
